The list is not random: actives were taken first. Their share in the collection is about 3.7%.
KCNQ1 pot = potentiators or activators of KCNQ1 channel, primary screen, cell-based, thallium flux, high-throughput. Potassium voltage-gated channel subfamily KQT member 1 (Homo sapiens), P51787. CHO-K1 KCNQ1, thallium flux FluxOR fluorescence; active compounds read high. B-score at 10 µM. 0.35% of 310,000 active;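 active = fluorescence ratio B-score, a plate-corrected score, at least three library SD, with initial intensity B-score within 5 SD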
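System: Stable KCNQ1 CHO-K1 line | Incubation: 90 min dye loading and 20 min compound exposure, both at room temperature | Measure: Ratio B score | Medium: Assay buffer for compound exposure, DMSO matched across wells | Compound dosing: Single-concentration screen | Probe or stimulus: K+/Tl+ depolarizing stimulus | Measured by: Kinetic FluxOR fluorescence, 10 s baseline plus 110 s post-stimulus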
KCNK9 inh = KCNK9 potassium channel inhibitors, primary screen, HEK293 cells, thallium flux; FluxOR thallium flux fluorescence; active compounds read low; B-score at 10 µM; 1.2% of 310,000 active; AID 488922, 2010;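 active = ratio B-score over 3 SD below the library mean, with starting fluorescence within 5 SD of its mean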;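 also: negative B-score means less thallium flux so channel inhibition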
KCNK3 block = human KCNK3 channel inhibitors, primary screen, CHO cells, FluxOR thallium flux, B-score; FluxOR fluorescence; active compounds read low; B-score at 10 µM; Potassium channel subfamily K member 3 (Homo sapiens), O14649; 0.84% of 340,000 active; AID 602410, 2012;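 active = B-score under library mean minus 4 SD, starting fluorescence ratio at most library mean plus 5 SD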;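 also: more negative B-score means stronger inhibition of thallium flux through KCNK3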
hERG rescue = hERG rescue from dofetilide block, primary screen, cell-based, CHO-hERG, FluxOR thallium flux, dofetilide IC70 | activation (rescue from dofetilide block), less the hit threshold, % at 10 µM | dofetilide IC70 present | AID 1511, 2009 | 0.51% of 310,000 active | Voltage-gated inwardly rectifying potassium channel KCNH2 (Homo sapiens), Q12809;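 active = activation above the mean of controls blocked by dofetilide plus 5 SD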;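 also: thallium influx through hERG after potassium depolarization seen as dye fluorescence rise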
KCNQ1 block = inhibitors of human KCNQ1 channel, primary screen, cell-based, thallium flux, high-throughput. B-score at 10 µM. Potassium voltage-gated channel subfamily KQT member 1 (Homo sapiens), P51787. 1.3% of 310,000 active. CHO-K1 KCNQ1, FluxOR thallium flux fluorescence; active compounds read high;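 active = compounds whose thallium flux B-score, printed positive for inhibition, exceeds three library SD while starting fluorescence stays within three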;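 also: channel opened by potassium depolarization with thallium stimulus after 20 min compound exposure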
Kir21 block = inhibitors of mouse Kir2.1 inward-rectifier potassium channel. Inward rectifier potassium channel 2 (Mus musculus), P35561. AID 1672, 2009. HEK293-Kir2.1, FluxOR thallium flux fluorescence; active compounds read low. 0.85% of 310,000 active. B-score at 10 µM;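 active = fluorescence ratio B-score at or below minus 3 SD of library scores, with starting-brightness B-score within 2 SD, cut at about -4.2 in these data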;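 also: channel flux triggered by added potassium and thallium sulfate stimulus; B-score of peak minus minimum fluorescence over baseline after thallium stimulus; more negative B-score means stronger Kir2.1 block with less thallium influx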
KCNK9 block conf = KCNK9 potassium channel inhibitors, confirmation, HEK293 cells, thallium flux, duplicate. shares compounds with KCNK9 inh. FluxOR thallium flux fluorescence. inhibition, % at 10 µM. 43% of 4,900 active;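 active = thallium signal inhibited by more than 5 SD of the compound-free buffer control wells, on both duplicate plates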;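 also: 0% = assay buffer control wells without compound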
Kir21 sel = mouse Kir2.1 channel inhibition, confirmation, selectivity assay for KCNK9 modulator project, cell-based, HEK293, thallium flux; Kir2.1 cells, FluxOR thallium flux fluorescence; AID 492993, 2010; 4% of 4,900 active; inhibition, % at 10 µM; shares compounds with KCNK9 inh;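 active = thallium signal drop more than 5 SD beyond the mean of the no-compound control wells, seen in both duplicate plates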;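 also: signal is fluorescence rise after thallium addition divided by baseline fluorescence; plate controls were assay buffer only for no effect and full block by chlorpromazine control for full effect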
KCNK9 uninduced = thallium flux in non-induced HEK293 cells, confirmation, counter-screen for KCNK9 inhibitor project, cell-based, second counter screen, non-induced KCNK9-HEK293; shares compounds with KCNK9 inh; FluxOR thallium flux; inhibition, % at 10 µM; 40% of 4,900 active;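 active = thallium signal drop beyond 5 SD of the untreated control mean, on both duplicate plates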;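 also: plate controls were buffer only IC0 wells for no effect and SID17386958 at its maximal inhibitory level for full effect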
Active calls of the source: *; i = inactive; / = not tested or not shown.

SMILES | KCNQ1 pot | KCNK9 inh | KCNK3 block | hERG rescue | KCNQ1 block | Kir21 block | KCNK9 block conf | Kir21 sel | KCNK9 uninduced
Cn1nc(C(=O)OCC(=O)NC2CCS(=O)(=O)C2)c2ccccc2c1=O (configuration not stated) | i | i | i | -10 | i | 1.9 | / | / | /
CNC(=O)c1ccc(NC(=O)Cc2ccc(S(=O)(=O)N3CCOCC3)s2)cc1 | i | i | i | -14 | i | -0.92 | / | / | /
O=C(Cn1c(CO)nc2ccccc21)NCCc1ccc(F)cc1 | i | i | i | -8 | i | 0.63 | / | / | /
O=C(NNC(=S)Nc1ccc(Br)cc1)c1ccccc1Br | i | i | i | -16 | i | 0.73 | i | i | i
CCN(CC(=O)Nc1ccc(OC)cc1)C(=O)c1ccccc1Sc1ccccc1C#N | i | i | i | -27 | i | -1.2 | / | / | /
O=C(NCCN1CCOCC1)c1cc(-c2ccc(Br)cc2)on1 | i | -12* | i | -10 | i | 1.3 | i | i | i
CCCN1C(=O)c2ccccc2NC1c1ccc(Br)cc1 (configuration not stated) | i | i | i | -4 | i | -0.68 | / | / | /
C/C=C1\NC(=O)[C@H](CC(N)=O)N(C)C(=O)C([C@@H](C)O)NC(=O)C(CCCc2ccc(OC)cc2)NC(=O)[C@H](C(C)C)NC(=O)/C(=C\C)NC(=O)[C@H](O)[C@@H](C[C@@H](O)CCCCCCC)NC(=O)[C@H](C)NC(=O)CN(C)C(=O)[C@H](CCC(N)=O)NC1=O (some centres not stated) | / | / | i | / | / | / | / | / | /
CCc1ccc(NSc2ccccc2[N+](=O)[O-])cc1 | i | -8.8* | i | -7 | i | -1.1 | 42%* | i | 28%*
CCN1/C(=C/c2ccc3ccccc3[n+]2CC)C=Cc2ccccc21 | i | -18* | -9* | -38 | 13* | -13* | 86%* | 94%* | 59%*
COc1ccc(/C=C2\Sc3ccc(C(=O)NCCCN4CCCC4)cc3N(C)C2=O)cc1OC | i | i | i | -7 | i | 0.49 | / | / | /
CCCC(C(=O)NCCC(C)C)N(Cc1ccccc1Cl)C(=O)c1snc(C(N)=O)c1N (configuration not stated) | i | i | i | -15 | i | -1.1 | / | / | /
Cc1ccc(C)c(OCC(=O)N(Cc2nnc(-c3ccccc3Cl)o2)C2CC2)c1 | i | i | i | -17 | i | -1.1 | i | i | i
CC(C)(C)c1ccc(C(=S)N2CCN(c3ccccc3)CC2)cc1 | i | i | i | -8 | 6* | 0.39 | i | i | i
O=S1(=O)CCN(c2ccccc2CC(c2c[nH]c3ccccc23)c2c[nH]c3ccccc23)CC1 | / | / | i | / | / | / | / | / | /
CCN(CC)CCOc1ccc(C=NNc2nc3c([nH]2)c(=O)n(C)c(=O)n3C)cc1 | / | / | i | / | / | / | / | / | /
